Results published in ChEMBL document CHEMBL1146234, “Synthesis and biological evaluation of N-pyrazolyl-N'-alkyl/benzyl/phenylureas: a new class of potent inhibitors of interleukin 8-induced neutrophil chemotaxis” (J Med Chem, 2007).
The source made the active and inactive calls. The rule behind the calls is not given here.

Tests used:
[1] = system: Neutrophil; assay: Inhibition of fMLP-induced neutrophil chemotaxis after 45 mins by Boyden chamber assay; assay type: functional, cell-based; conditions: Homo sapiens
How it was run: (§1)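 Leading-front Boyden assay with donor neutrophils. Cells were preincubated 15 min at room temperature ± compound. Then 4 × 10⁵ cells were placed above a 3 µm cellulose ester filter, with IL8 or fMLP below. After 45 min at 37 °C, filters were hematoxylin-stained and the leading-front distance was read at ×400, 5 fields per filter, in duplicate. Net migration = stimulated minus spontaneous. IC₅₀ came from nonlinear regression, ≥3 experiments.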

[2] = system: Neutrophil; assay: Inhibition of IL8-induced neutrophil chemotaxis after 45 mins by Boyden chamber assay; assay type: functional, cell-based; conditions: Homo sapiens, 0.75 h; how it was run: as §1
[3] = system: Neutrophil; assay: Cytotoxicity against human neutrophils assessed as viable cells after 2 hrs; assay type: functional; set-up: concentration or dose not given beside the values
How it was run: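 Human neutrophils (2 × 10⁶/mL) from healthy donors were incubated 2 h at 37 °C under CO₂ in HBSS:PBS (3:1) with 1 mg/mL BSA, with compounds. Membrane integrity was read by fluorescein diacetate/ethidium bromide staining for 10 min at room temperature, under UV dark-field microscopy. Green cells were scored viable; red nuclei were scored necrotic.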

[4] = system: Mus musculus; assay: Lymphocyte percentage in zymosan-induced Swiss mouse peritoneal fluid at 100 mg/kg, po
[5] = system: Mus musculus; assay: Monocyte percentage in zymosan-induced Swiss mouse peritoneal fluid at 100 mg/kg, po
[6] = system: Mus musculus; assay: Inhibition of peritoneal cell count in zymosan-induced Swiss mouse peritoneal fluid at 100 mg/kg, po; assay type: functional
How it was run: (§2)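 Male Swiss mice (25-30 g), fasted 16 h, n = 8 per group, were dosed orally 1 h before i.p. zymosan (5 mg/mL, 0.2 mL). Dexamethasone 1 mg/kg os served as reference. At 4 h, peritoneal lavage used 3 mL PBS with 3 mM EDTA. Total leukocytes were counted in a Neubauer chamber (Türk 1:100), with differentials by light microscopy. Counts were compared with vehicle by Student's t-test.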

[7] = system: Mus musculus; assay: Granulocyte percentage in zymosan-induced Swiss mouse peritoneal fluid at 100 mg/kg, po
[8] = system: Mus musculus; assay: Inhibition of peritoneal granulocyte count in zymosan-induced Swiss mouse peritoneal fluid at 100 mg/kg, po; assay type: functional; how it was run: as §2
[9] = system: Mus musculus; assay: Inhibition of peritoneal granulocyte count in zymosan-induced Swiss mouse peritoneal fluid at 1 mg/kg, po; assay type: functional; how it was run: as §2
[10] = system: Mus musculus; assay: Inhibition of peritoneal cell count in zymosan-induced Swiss mouse peritoneal fluid at 1 mg/kg, po; assay type: functional; conditions: read-out: Inhibition; how it was run: as §2
[11] = system: Mus musculus; assay: Percentage of granulocytes in zymosan-induced Swiss mouse peritoneal fluid at 1 mg/kg, po
[12] = system: Mus musculus; assay: Percentage of monocytes in zymosan-induced Swiss mouse peritoneal fluid at 1 mg/kg, po
[13] = system: Mus musculus; assay: Percentage of lymphocytes in zymosan-induced Swiss mouse peritoneal fluid at 1 mg/kg, po

Row | IC50 [2] [nM] | SMILES | Activity [1] | Activity [3] [%] | other results
1 | 3890 | CCOC(=O)c1cnn(CC(O)c2ccccc2)c1NC(=O)NCc1ccc(Br)cc1 (stereo not given) | inactive | 90 | –
2 | 345 | CCOC(=O)c1cnn(CC(O)c2ccccc2)c1NC(=O)Nc1ccc(Cl)cc1 (stereo not given) | inactive | 90 | –
3 | 1240 | CCOC(=O)c1cnn(CC(O)c2ccccc2)c1NC(=O)NCc1ccccc1Cl (stereo not given) | inactive | 90 | –
4 | 424 | CCOC(=O)c1cnn(CC(O)c2ccccc2)c1NC(=O)Nc1cccc(Br)c1 (stereo not given) | inactive | 90 | –
5 | 1200 | CCOC(=O)c1cnn(CC(O)c2ccccc2)c1NC(=O)Nc1ccccc1OC (stereo not given) | inactive | 90 | –
6 | 950 | CCOC(=O)c1cnn(CC(O)c2ccccc2)c1NC(=O)N1CCOCC1 (stereo not given) | inactive | 90 | –
7 | 5520 | CCOC(=O)c1cnn(CC(O)c2ccccc2)c1NC(=O)NC1CC1 (stereo not given) | inactive | 90 | –
8 | – | CCOC(=O)c1cnn(CC(O)c2ccccc2)c1NC(=O)N1CCN(Cc2ccccc2)CC1 (stereo not given) | inactive | 90 | –
9 | 198 | CCOC(=O)c1cnn(CC(O)c2ccccc2)c1NC(=O)NCc1cccc(Br)c1 (stereo not given) | inactive | 90 | –
10 | 36 | CCOC(=O)c1cnn(CC(O)c2ccccc2)c1NC(=O)Nc1cccc(F)c1 (stereo not given) | inactive | 90 | % lymphocytes at 100 mg/kg [4]: 28%; % monocytes at 100 mg/kg [5]: 10%; inhibition in vivo at 100 mg/kg [6]: 29%; % granulocytes at 100 mg/kg [7]: 62%; inhibition in vivo at 100 mg/kg [8]: 33%
11 | 1000 | CCOCCNC(=O)Nc1c(C(=O)OCC)cnn1CC(O)c1ccccc1 (stereo not given) | inactive | 90 | –
12 | 92 | CCOC(=O)c1cnn(CC(O)c2ccccc2)c1NC(=O)Nc1ccc(Br)cc1 (stereo not given) | inactive | 90 | –
13 | 35 | CC(C)NC(=O)Nc1c(C#N)cnn1CC(O)c1ccccc1 (stereo not given) | inactive | 90 | –
14 | 225 | N#Cc1cnn(CC(O)c2ccccc2)c1NC(=O)Nc1ccccc1 (stereo not given) | inactive | 90 | –
15 | 1560 | CCOC(=O)c1cnn(CC(O)c2ccccc2)c1NC(=O)Nc1cccc(Cl)c1 (stereo not given) | inactive | 90 | –
16 | 398 | CCOC(=O)c1cnn(CC(O)c2ccccc2)c1NC(=O)Nc1cccc(C)c1 (stereo not given) | inactive | 90 | –
17 | 212 | CCOC(=O)c1cnn(CC(O)c2ccccc2)c1NC(=O)NCc1ccc(F)cc1 (stereo not given) | inactive | 90 | –

Row | IC50 [2] [nM] | SMILES | Activity [1] | Activity [3] [%] | other results
18 | 610 | CCOC(=O)c1cnn(CC(O)c2ccccc2)c1NC(=O)NCCc1ccccc1 (stereo not given) | inactive | 90 | –
19 | 935 | CCOC(=O)c1cnn(CC(O)c2ccccc2)c1NC(=O)NCc1ccc(Cl)cc1 (stereo not given) | inactive | 90 | –
20 | 445 | CCOC(=O)c1cnn(CC(O)c2ccccc2)c1NC(=O)Nc1ccc(C)cc1 (stereo not given) | inactive | 90 | –
21 | 865 | CCOC(=O)c1cnn(CC(O)c2ccccc2)c1NC(=O)N1CCN(C)CC1 (stereo not given) | inactive | 90 | –
22 | 318 | CCOC(=O)c1cnn(CC(O)c2ccccc2)c1NC(=O)NCc1cccc(F)c1 (stereo not given) | inactive | 90 | –
23 | 825 | CC(C)NC(=O)Nc1ccnn1CC(O)c1ccccc1 (stereo not given) | inactive | 90 | –
24 | 4950 | CCOC(=O)c1cnn(CC(O)c2ccccc2)c1NC(=O)N1CCCC1 (stereo not given) | inactive | 90 | –
25 | 251 | CC(C)NC(=O)Nc1c(C(=O)O)cnn1CC(O)c1ccccc1 (stereo not given) | inactive | 90 | –
26 | 3090 | CCOC(=O)c1cnn(CC(O)c2ccccc2)c1NC(=O)N1CCCCC1 (stereo not given) | inactive | 90 | –
27 | 570 | CCOC(=O)c1cnn(CC(O)c2ccccc2)c1NC(=O)NCc1cccc(Cl)c1 (stereo not given) | inactive | 90 | –
28 | 1780 | CCOC(=O)c1cnn(CC(O)c2ccccc2)c1NC(=O)NCc1ccccc1Br (stereo not given) | inactive | 90 | –
29 | – | C[C@@H]1C[C@H]2[C@@H]3CCC4=CC(=O)C=C[C@]4(C)[C@@]3(F)[C@@H](O)C[C@]2(C)[C@@]1(O)C(=O)CO [DEXAMETHASONE] | – | – | inhibition in vivo at 1 mg/kg [9]: 62%; inhibition in vivo at 1 mg/kg [10]: 33%; % granulocytes at 1 mg/kg [11]: 42%; % monocytes at 1 mg/kg [12]: 14%; % lymphocytes at 1 mg/kg [13]: 44%
30 | 33 | CCOC(=O)c1cnn(CC(O)c2ccccc2)c1NC(=O)Nc1ccccc1F (stereo not given) | inactive | 90 | –
31 | 1400 | CCOC(=O)c1cnn(CC(O)c2ccccc2)c1NC(=O)Nc1cccc(OC)c1 (stereo not given) | inactive | 90 | –
32 | 1490 | CCOC(=O)c1cnn(CC(O)c2ccccc2)c1NC(=O)NCc1ccccc1F (stereo not given) | inactive | 90 | –
33 | 33 | CCOC(=O)c1cnn(CC(O)c2ccccc2)c1NC(=O)Nc1ccc(F)cc1 (stereo not given) | inactive | 90 | –
